Bioassay records: PubChem, SRMLSC
HUVEC prolif 384 = inhibitors of HUVEC proliferation, primary screen, cell-based, 384-well; CellTiter-Glo luminescence, 72 h; stronger effect = lower value; viability, % at 10 µM (by protocol); 86,000 tested, 1.1% active; AID 648, 2007;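 active = viability at or below 30%; inactive = viability above 30%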;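 also: 100% = median luminescence of DMSO-only cell control wells on each plate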
PTEN del growth = growth suppression of PTEN-null HCT116, primary screen, cell-based, CellTiter-Glo; HCT116 PTEN-null viability, 60 h; stronger effect = lower value; viability, % at 10 µM; 140,000 tested, 1.2% active;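 active = viability at or below a set limit, 4 SD under the median of all tested compounds, cut at about 3.7% in these data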;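 also: PTEN knockout HCT116 line with beta catenin targeted HCT116 as companion control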
Fibroblast inh = antiproliferative effect on LL 47 fibroblasts – human, LL 47 cells, CellTiter-Glo luminescence, primary screen. viability, % at 10 µM. 85,000 tested, 1.1% active. LL 47 human lung fibroblast viability, ATP luminescence; stronger effect = lower value;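 active = viability at or below 50% in the single dose screen; inactive = viability above 50%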;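 also: compound exposure lasted 72 h before the ATP readout; 100% = median luminescence of untreated cell-only wells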
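Signal: luminescent ATP detection, CellTiter-Glo; assay system: LL 47 human lung fibroblasts; input: 1,150 cells/well; incubation: overnight cell rest, 72 h compound treatment at 37 °C; measure: % viability versus median cells-only luminescence; medium: IMEM growth medium with 15% fetal bovine serum; dosing: compound addition at 0.1% DMSO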
bCat KO growth = primary screen for growth suppressors in beta-catenin knockout HCT116 cells (colon tumor, human); 140,000 tested, 1.5% active; HCT116 beta-catenin knockout viability, CellTiter-Glo, 60 h; stronger effect = lower value; AID 818, 2007; viability, % at 10 µM;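 active = viability at or under a set limit, the compound median less 4 SD, cut at about 6% in these data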;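 also: 0% = Hyamine 1622 control at 20 µM and 100% = untreated cell control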
H69AR growth 86K = proliferation blockers of H69AR lung cancer cells, primary screen, cell-based, human, 86K library; 85,000 tested, 6% active; H69AR lung tumor viability, ATP luminescence, 72 h; stronger effect = lower value; viability, % at 10 µM;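 active = viability at or below 40%; inactive = viability above 40%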;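 also: multidrug resistant small cell line overexpressing MRP-1 efflux transporter; 100% = mean luminescence of untreated control wells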
* = called active by the depositor; x = no result shown. The sample as a whole holds a higher share of hits than the screen did.

SMILES | HUVEC prolif 384 | PTEN del growth | Fibroblast inh | bCat KO growth | H69AR growth 86K
CC(C)Oc1cc(O)c2c(=O)c(-c3ccc(O)cc3)coc2c1 | 94.3 | 74.3 | 101.8 | 76.3 | 11.1*
CCOC(=O)c1c(N)sn(-c2ccccc2C)c1=S | 98.5 | 104.4 | 90.6 | 85.9 | 76.7
CCn1c(O)c(C(C#N)=C2N=c3ccccc3=N2)c2ccccc21 | x | 90.0 | x | 81.5 | x
Cn1c(NCC(O)c2ccccc2)nc2c1c(=O)n(Cc1ccc(Cl)c(Cl)c1)c(=O)n2C (centres undefined) | 48.0 | x | 89.8 | x | 12.7*
CCOC(=O)c1sc(NC(=O)CCn2nnc3ccccc32)c(C(=O)OCC)c1C | 56.8 | x | 95.4 | x | 36.4*
COC(=O)CSC1=C(C#N)C(c2ccsc2)CC(=O)N1 (centres undefined) | 68.9 | 48.0 | 93.2 | 54.2 | 37.9*
CCOC(=O)c1c(NC(C)=O)sc2c1CCC(C=O)=C2Sc1ccccc1 | 31.8 | x | 17.8* | 21.1 | 4.6*
CCCCCCCC(=O)Nc1ccc(C(=O)N/N=C/c2cccc([N+](=O)[O-])c2)cc1 | x | 1.7* | x | 1.5* | x
COC(=O)c1ccc2c(c1)NC(=O)C(N1CCCC1)S2 (centres undefined) | x | 83.6 | x | 84.9 | x
Cc1ccc(NC2=CC(=O)C(=O)c3ccccc32)cc1 | 6.5* | 0.6* | 7.3* | 1.2* | 3.4*
CCN(CC)CCNC(=O)c1c(C)n(-c2ccccc2)c2cc(Br)c(OC)cc12 | 6.1* | 14.0 | 56.0 | 6.2 | 25.4*
Cc1cc(N2CCN(C(=O)c3ccco3)CC2)n2nc(C)c(-c3ccccc3)c2n1 | 80.0 | 72.9 | 99.7 | 91.0 | 17.6*
COc1ccc(N(CC(=O)NCC2CCCO2)C(=O)CCC(=O)Nc2nccs2)cc1 (centres undefined) | 90.3 | 93.2 | 95.3 | 90.2 | 92.5
CCOC(=O)C1CCCN(c2c(Nc3ccc(C)c(C)c3)c(=O)c2=O)C1 (centres undefined) | 114.0 | 100.8 | 98.8 | 97.2 | 78.8
COc1cccc(C(=O)Nc2ccc(N3CCN(Cc4ccccc4)CC3)cc2)c1 | 103.6 | 76.5 | 99.1 | 65.9 | 69.7
CSc1nc2sc3c(c2c2nncn12)CCC3 | 92.5 | 101.7 | 89.2 | 102.2 | 77.4
Cc1ccccc1-c1nnc(-c2ccc(Cl)cc2)o1 | 99.8 | 76.2 | 93.0 | 67.3 | 83.5
CCOC(=O)c1c(NC(=O)c2cccs2)sc(C(=O)N2CCOCC2)c1C | 93.3 | x | 97.3 | x | 94.3
O=C(c1cc2nc(-c3ccccc3)cc(-c3ccccc3)n2n1)N1CCN(C(=O)c2ccco2)CC1 | 71.2 | 6.6 | 88.6 | 14.1 | 24.8*
O=C1C2C(C(=O)N1/N=C/c1cc([N+](=O)[O-])ccc1O)C1C=CC2C12CC2 (centres undefined) | x | 88.7 | x | 92.3 | x
CCN1CCN(c2cc(C(C)(C)C)nc3c(-c4ccccc4)c(C)nn23)CC1 | 3.2* | 8.9 | 9.8* | 13.1 | 38.4*
C=CCn1cnc2c(c1=O)c1nc3ccccc3nc1n2/N=C/c1cc(OC)c(OC)c(OC)c1 | 38.9 | 1.4* | 24.4* | 0.8* | 8.9*
Nc1nc(-c2ccc(Cl)cc2)c(N=Nc2ccc(S(=O)(=O)N3CCOCC3)cc2)s1 | x | 3.7* | x | 18.9 | x
Cc1ccc(-c2nsc3c(N4CCN(C(=O)c5ccco5)CC4)ncnc23)cc1 | 94.5 | x | 99.5 | x | 80.9
O=C(Cn1c(=O)n(CCCC(=O)NC2CCCC2)c(=O)c2ccccc21)NCCC1=CCCCC1 | 85.1 | 2.8* | 48.5* | 5.3* | 29.1*
SMILES | HUVEC prolif 384 | PTEN del growth | Fibroblast inh | bCat KO growth | H69AR growth 86K
CCOC(=O)c1c(C)nc2c(c1-c1ccccc1)C(=O)CC(C)(C)C2 | x | 81.8 | x | 85.6 | x
CCOC(=O)N1CCC(n2c(SCC(=O)NCCC3=CCCCC3)nc3ccccc3c2=O)CC1 | 74.5 | 49.4 | 88.1 | 45.0 | 26.3*
Cc1cccc(-n2ncc3c(N4CCC5(CC4)OCCO5)ncnc32)c1 | 114.8 | x | 88.3 | x | 33.5*
CCOC(=O)C1=C(NC#N)OC(C)=C(C)C1c1ccc(O)cc1 (centres undefined) | 99.0 | 100.1 | 89.1 | 97.9 | 87.2
CC(C)CCNC(=O)CSc1nc2ccsc2c(=O)n1NC(=O)c1ccccc1 | 90.4 | 92.5 | 96.6 | 89.2 | 87.0
COCCCNC(=O)c1cc2c(=O)n(C)c3ccccc3c2n1C | 70.2 | 63.4 | 100.6 | 70.2 | 24.0*
O=C(c1ccccc1)c1nn(-c2ccccc2)c2nnc(Cc3ccccc3)c(=O)n12 | 58.1 | 55.9 | 104.4 | 49.6 | 31.7*
O=C(O)c1cccc(Nc2nc(N3CCOCC3)nc(N3CCOCC3)n2)c1 | 94.0 | 107.4 | 106.9 | 104.7 | 89.1
O=C(/C=C/c1ccccc1)c1ccccc1 | 77.6 | 2.0* | 85.7 | 2.1* | 1.5*
Cc1ccc(-c2nn3c(C)nnc3s2)cc1NCc1c(F)cccc1Cl | 53.2 | 24.4 | 56.8 | 27.4 | 28.4*
